Legend:
Settings in all cases: stereoisomer not certain
UniProt Q8VGC6 = target: T1, UniProt Q8VGC6
T1 sequence (whole entry): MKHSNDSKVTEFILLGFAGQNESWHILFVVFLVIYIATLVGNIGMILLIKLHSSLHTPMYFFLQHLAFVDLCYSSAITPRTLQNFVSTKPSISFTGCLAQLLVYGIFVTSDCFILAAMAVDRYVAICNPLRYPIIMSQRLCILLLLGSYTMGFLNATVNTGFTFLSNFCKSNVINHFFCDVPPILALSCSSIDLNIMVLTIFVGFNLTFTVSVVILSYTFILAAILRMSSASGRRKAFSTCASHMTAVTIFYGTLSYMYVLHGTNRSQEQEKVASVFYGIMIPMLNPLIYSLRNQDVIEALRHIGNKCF
How it was run: (§1)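 Each entry records the cell line, G-protein, co-transfected protein and tags used. Methods varied with the source, often transient luciferase assays in mammalian cell lines. A receptor–molecule pair is called responsive (active) if the original authors judged its signal statistically different from baseline and non-responsive (inactive) otherwise.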

UniProt Q8VGD7 = target: T2, UniProt Q8VGD7
T2 sequence (whole entry): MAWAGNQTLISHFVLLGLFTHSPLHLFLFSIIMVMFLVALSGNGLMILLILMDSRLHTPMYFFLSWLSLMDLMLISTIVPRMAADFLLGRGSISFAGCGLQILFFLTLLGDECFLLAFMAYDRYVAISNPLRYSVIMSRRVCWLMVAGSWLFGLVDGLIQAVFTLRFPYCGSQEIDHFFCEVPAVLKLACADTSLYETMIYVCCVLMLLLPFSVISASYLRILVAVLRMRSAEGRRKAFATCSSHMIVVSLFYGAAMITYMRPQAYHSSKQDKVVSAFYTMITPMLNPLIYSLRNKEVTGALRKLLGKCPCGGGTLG
How it was run: as §1

UniProt Q8VGH1 = target: T3, UniProt Q8VGH1
T3 sequence (whole entry): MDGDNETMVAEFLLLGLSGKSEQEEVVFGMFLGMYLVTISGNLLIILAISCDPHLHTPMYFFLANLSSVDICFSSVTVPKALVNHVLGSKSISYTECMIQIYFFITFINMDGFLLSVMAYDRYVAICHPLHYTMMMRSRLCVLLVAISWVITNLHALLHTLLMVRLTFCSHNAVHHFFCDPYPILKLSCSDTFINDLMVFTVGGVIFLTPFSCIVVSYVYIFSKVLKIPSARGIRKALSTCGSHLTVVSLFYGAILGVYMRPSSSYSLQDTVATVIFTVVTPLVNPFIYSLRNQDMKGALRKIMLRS
How it was run: as §1

UniProt Q8VGJ1 = target: T4, UniProt Q8VGJ1
T4 sequence (whole entry): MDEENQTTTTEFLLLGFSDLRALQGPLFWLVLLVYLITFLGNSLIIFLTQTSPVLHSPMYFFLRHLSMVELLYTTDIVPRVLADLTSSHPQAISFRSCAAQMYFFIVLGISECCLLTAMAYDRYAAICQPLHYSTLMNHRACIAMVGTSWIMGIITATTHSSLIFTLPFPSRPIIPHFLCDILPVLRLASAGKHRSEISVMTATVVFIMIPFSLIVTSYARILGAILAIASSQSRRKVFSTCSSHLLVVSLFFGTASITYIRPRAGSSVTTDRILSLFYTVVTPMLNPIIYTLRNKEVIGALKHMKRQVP
How it was run: as §1

UniProt Q8VGJ3 = target: T5, UniProt Q8VGJ3
T5 sequence (whole entry): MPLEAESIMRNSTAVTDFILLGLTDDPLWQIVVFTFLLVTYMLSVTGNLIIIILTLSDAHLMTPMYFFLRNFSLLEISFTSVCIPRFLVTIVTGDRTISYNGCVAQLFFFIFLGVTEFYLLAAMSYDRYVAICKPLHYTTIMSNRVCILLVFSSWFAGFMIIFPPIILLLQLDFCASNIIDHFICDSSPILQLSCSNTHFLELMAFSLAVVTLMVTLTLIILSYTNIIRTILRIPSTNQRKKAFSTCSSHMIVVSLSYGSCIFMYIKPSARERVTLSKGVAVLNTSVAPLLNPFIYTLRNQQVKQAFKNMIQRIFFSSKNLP
How it was run: as §1

UniProt Q8VGJ5 = target: T6, UniProt Q8VGJ5
T6 sequence (whole entry): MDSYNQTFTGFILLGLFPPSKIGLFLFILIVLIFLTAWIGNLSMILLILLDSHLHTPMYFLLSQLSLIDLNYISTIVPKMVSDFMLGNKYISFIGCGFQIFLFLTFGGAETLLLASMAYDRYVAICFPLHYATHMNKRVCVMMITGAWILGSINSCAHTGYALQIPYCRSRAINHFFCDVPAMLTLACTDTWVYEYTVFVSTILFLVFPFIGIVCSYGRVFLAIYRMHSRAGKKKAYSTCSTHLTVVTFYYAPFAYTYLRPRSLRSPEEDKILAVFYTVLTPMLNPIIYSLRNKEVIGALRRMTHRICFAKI
How it was run: as §1

UniProt Q8VGL0 = target: T7, UniProt Q8VGL0
T7 sequence (whole entry): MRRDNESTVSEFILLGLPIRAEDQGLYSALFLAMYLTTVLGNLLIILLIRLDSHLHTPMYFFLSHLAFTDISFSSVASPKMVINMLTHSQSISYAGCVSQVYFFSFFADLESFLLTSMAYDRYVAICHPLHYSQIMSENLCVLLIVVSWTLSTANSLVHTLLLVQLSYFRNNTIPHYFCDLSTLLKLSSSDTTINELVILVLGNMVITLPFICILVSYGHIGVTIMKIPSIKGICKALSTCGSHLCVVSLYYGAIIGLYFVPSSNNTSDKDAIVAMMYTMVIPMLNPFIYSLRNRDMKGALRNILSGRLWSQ
How it was run: as §1

UniProt Q8VGL7 = target: T8, UniProt Q8VGL7
T8 sequence (whole entry): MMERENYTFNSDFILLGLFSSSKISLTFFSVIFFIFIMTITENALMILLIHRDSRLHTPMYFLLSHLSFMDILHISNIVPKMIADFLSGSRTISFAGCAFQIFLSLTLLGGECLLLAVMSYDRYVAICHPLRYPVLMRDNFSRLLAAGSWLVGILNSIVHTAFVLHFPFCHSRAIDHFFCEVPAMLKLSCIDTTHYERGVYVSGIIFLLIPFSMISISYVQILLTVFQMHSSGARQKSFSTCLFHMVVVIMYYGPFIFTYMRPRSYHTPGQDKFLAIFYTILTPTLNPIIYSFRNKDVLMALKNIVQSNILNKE
How it was run: as §1

UniProt Q8VGM2 = target: T9, UniProt Q8VGM2
T9 sequence (whole entry): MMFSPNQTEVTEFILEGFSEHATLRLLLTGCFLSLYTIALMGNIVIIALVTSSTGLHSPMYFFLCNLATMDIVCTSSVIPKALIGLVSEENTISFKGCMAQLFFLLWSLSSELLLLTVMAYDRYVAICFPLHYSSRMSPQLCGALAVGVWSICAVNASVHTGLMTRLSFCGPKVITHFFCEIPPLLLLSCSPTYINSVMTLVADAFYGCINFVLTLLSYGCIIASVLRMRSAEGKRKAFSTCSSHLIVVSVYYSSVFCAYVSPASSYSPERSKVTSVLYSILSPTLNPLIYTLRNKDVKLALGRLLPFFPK
How it was run: as §1

UniProt Q8VGP6 = target: T10, UniProt Q8VGP6
T10 sequence (whole entry): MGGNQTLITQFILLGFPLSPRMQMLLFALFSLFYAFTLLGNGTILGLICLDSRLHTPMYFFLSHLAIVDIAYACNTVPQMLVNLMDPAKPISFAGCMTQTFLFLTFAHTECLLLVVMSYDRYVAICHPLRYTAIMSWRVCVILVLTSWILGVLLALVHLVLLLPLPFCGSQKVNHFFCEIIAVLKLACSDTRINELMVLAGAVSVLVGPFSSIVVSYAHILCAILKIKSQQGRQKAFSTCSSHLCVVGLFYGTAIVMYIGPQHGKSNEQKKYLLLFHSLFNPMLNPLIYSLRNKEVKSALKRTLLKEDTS
How it was run: as §1

UniProt Q8VGQ3 = target: T11, UniProt Q8VGQ3
T11 sequence (whole entry): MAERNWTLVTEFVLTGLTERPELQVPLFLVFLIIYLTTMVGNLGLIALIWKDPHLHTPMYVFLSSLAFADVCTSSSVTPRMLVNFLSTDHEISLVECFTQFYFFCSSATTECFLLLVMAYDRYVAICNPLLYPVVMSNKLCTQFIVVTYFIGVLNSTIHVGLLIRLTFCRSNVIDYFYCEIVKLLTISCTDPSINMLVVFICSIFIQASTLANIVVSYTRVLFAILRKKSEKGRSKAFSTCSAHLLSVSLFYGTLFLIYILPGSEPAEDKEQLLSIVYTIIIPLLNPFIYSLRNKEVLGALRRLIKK
How it was run: as §1

UniProt Q8VGT4 = target: T12, UniProt Q8VGT4
T12 sequence (whole entry): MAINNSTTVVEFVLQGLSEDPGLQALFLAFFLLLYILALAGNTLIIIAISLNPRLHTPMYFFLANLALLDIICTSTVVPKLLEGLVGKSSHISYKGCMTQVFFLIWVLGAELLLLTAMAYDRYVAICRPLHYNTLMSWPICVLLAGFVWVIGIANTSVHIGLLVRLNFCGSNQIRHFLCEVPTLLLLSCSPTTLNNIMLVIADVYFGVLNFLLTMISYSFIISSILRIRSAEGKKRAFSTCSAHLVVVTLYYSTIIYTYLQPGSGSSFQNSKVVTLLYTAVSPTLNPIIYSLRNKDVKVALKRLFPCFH
How it was run: as §1

UniProt Q8VGU3 = target: T13, UniProt Q8VGU3
T13 sequence (whole entry): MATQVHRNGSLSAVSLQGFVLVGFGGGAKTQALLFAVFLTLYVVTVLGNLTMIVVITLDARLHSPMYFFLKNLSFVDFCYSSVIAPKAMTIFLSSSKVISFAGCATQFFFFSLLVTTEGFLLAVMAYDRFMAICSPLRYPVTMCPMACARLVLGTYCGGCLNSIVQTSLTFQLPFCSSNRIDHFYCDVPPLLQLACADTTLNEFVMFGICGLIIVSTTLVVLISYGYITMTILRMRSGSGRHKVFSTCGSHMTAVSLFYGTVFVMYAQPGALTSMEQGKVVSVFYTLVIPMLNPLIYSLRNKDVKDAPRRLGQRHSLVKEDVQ
How it was run: as §1

UniProt Q8VGV1 = target: T14, UniProt Q8VGV1
T14 sequence (whole entry): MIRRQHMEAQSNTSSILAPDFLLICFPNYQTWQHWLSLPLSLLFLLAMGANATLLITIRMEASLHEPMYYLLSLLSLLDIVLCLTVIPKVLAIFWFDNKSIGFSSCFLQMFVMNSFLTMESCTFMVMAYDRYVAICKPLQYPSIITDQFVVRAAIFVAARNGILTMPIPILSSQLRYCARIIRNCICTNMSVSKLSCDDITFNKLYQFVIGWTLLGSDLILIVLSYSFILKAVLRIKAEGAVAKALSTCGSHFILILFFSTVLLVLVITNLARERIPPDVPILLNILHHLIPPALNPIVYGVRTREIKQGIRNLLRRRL
How it was run: as §1

UniProt Q8VGV7 = target: T15, UniProt Q8VGV7
T15 sequence (whole entry): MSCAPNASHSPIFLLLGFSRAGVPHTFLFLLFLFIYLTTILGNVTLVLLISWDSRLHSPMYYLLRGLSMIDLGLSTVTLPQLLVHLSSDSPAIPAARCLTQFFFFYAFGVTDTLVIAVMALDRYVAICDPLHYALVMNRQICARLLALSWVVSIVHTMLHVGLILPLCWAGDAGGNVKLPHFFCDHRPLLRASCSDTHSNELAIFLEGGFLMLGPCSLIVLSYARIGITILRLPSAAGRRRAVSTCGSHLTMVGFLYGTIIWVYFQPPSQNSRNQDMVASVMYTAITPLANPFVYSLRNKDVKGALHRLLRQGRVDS
How it was run: as §1

UniProt Q8VGX3 = target: T16, UniProt Q8VGX3
T16 sequence (whole entry): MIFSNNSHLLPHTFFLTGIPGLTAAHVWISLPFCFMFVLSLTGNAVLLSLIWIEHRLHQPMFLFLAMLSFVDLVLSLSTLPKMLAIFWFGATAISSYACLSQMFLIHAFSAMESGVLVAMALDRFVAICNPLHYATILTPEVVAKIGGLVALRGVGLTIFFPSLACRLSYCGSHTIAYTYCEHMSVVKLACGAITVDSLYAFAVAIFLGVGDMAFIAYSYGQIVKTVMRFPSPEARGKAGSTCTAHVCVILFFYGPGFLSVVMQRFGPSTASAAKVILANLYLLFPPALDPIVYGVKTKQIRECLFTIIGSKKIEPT
How it was run: as §1

UniProt Q8VGX5 = target: T17, UniProt Q8VGX5
T17 sequence (whole entry): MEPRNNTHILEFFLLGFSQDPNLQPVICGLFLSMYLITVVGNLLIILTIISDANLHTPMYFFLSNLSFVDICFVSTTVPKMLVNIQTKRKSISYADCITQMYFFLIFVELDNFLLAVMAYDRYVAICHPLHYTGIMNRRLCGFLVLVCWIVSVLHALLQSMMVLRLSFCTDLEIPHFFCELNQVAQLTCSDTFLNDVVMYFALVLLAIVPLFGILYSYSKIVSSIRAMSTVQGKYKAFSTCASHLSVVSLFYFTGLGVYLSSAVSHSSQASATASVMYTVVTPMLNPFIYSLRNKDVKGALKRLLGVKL
How it was run: as §1

Measured: odorant receptor agonist call

CCCCCCCCCS
active: UniProt Q8VGC6 | UniProt Q8VGP6
inactive: all other assays above

CC(C)=CC1CC(C)CCO1 (stereo not drawn)
inactive: UniProt Q8VGC6

CCC=O
inactive: UniProt Q8VGC6

CCC(=O)OC
inactive: UniProt Q8VGC6

O=C(Cl)CCCCCCCC(=O)Cl
inactive: UniProt Q8VGC6

O=C1Cc2ccccc2O1
active: UniProt Q8VGX5
inactive: all other assays above
